Assay results taken from ChEMBL document CHEMBL1154500, “Mechanism-based inhibitors of MenE, an acyl-CoA synthetase involved in bacterial menaquinone biosynthesis” (Bioorg Med Chem Lett, 2008).
The source made the active and inactive calls. The rule behind the calls is not given here.

Assays:
[1] = Inhibition of Escherichia coli Histidine6-tagged 20 nM MenE expressed in Escherichia coli BL21 cells coexpressing Mycobacterium tuberculosis Histidine6-tagged 7.2 uM MenB assessed as formation of DHNA-CoA by coupled assay
In short: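 Coupled MenE–MenB assay. E. coli MenE and M. tuberculosis MenB each carried an N-terminal His6 tag, were expressed separately in E. coli BL21, and were affinity-purified. Reactions contained MenB (7.2 μM), ATP, CoA and OSB (each 240 μM), and inhibitor (0–200 μM), and were started by adding MenE (20 nM final). DHNA-CoA formation was followed at 392 nm to derive IC50.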

[2] = Inhibition of Escherichia coli Histidine6-tagged 5 uM MenE expressed in Escherichia coli BL21 cells coexpressing Mycobacterium tuberculosis Histidine6-tagged 100 nM MenB assessed as formation of DHNA-CoA by coupled assay
In short: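 Counter-assay in the coupled format using separately purified His6-tagged E. coli MenE and M. tuberculosis MenB. MenB was limiting (100 nM) and MenE in excess (5 μM), to test for direct MenB inhibition. The read-out was DHNA-CoA formation.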

[3] = system: Mycolicibacterium smegmatis; test: Growth inhibition of Mycobacterium smegmatis upto 300 uM; type: functional, organism-based

Structure (SMILES) | IC50 [1] [µM] | inhibition [2] | inhibition [3]
C=C(CCC(=O)NS(=O)(=O)NC[C@H]1O[C@@H](n2cnc3c(N)ncnc32)[C@H](O)[C@@H]1O)c1ccccc1C(=O)OC | > 200 | inactive | inactive
C=C(CCC(=O)NS(=O)(=O)OC[C@H]1O[C@@H](n2cnc3c(N)ncnc32)[C@H](O)[C@@H]1O)c1ccccc1C(=O)OC | > 200 | inactive | inactive
COC(=O)c1ccccc1C(=O)CC/C=C/S(=O)(=O)NC[C@H]1O[C@@H](n2cnc3c(N)ncnc32)[C@H](O)[C@@H]1O | 5.7 | inactive | inactive
C=C(CC/C=C/S(=O)(=O)NC[C@H]1O[C@@H](n2cnc3c(N)ncnc32)[C@H](O)[C@@H]1O)c1ccccc1C(=O)OC | > 200 | inactive | inactive
COC(=O)c1ccccc1C(=O)CCC(=O)NS(=O)(=O)NC[C@H]1O[C@@H](n2cnc3c(N)ncnc32)[C@H](O)[C@@H]1O | 34.1 | inactive | inactive
COC(=O)c1ccccc1C(=O)CCC(=O)NS(=O)(=O)OC[C@H]1O[C@@H](n2cnc3c(N)ncnc32)[C@H](O)[C@@H]1O | 38 | inactive | inactive
